# Screening data from PubChem BioAssay.
# Shown are actives, neighbours in structure and some others; about 29% of the full set was active somewhere.
# Ecoli tolC: growth inhibitors of E. coli BW25113 tolC mutant; OD615; growth inhibition, % at 10 µM (by protocol); actives 2.2% (n = 65,000); AID 573;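 active means growth inhibition at or above a cutoff equal to the mean over every tested compound plus 3 SD, cut at about 60% in these data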;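 further: growth measured after 20 h incubation at 37 °C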
#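 System: E. coli ΔtolC::kan strain BW25113; Buffer or medium: LB broth supplemented with 50 µg/mL kanamycin; Compound: 10 µM final, single dose; Incubation: bacterial growth with compound for 20 h at 37 °C; Signal: A615 absorbance measurement; Evaluation: growth inhibition in percent.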
# CYP2C19 inh: blocks human cytochrome P450 2C19; P33261; CYP2C19 Supersomes, luciferin-H EGE luminescence, 30 min; inhibition, % at 5 µM; actives 21% (n = 96,000);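 active means CYP2C19 inhibition above a set limit at 5 µM in the primary screen, cut at about 50% in these data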;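 further: plate controls were negative control wells for no effect and 2.5 mM tranylcypromine positive control for full effect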
# CYP2C9 act: activators of human CYP2C9. P11712. activation factor at 5 µM. actives 1.4% (n = 96,000). recombinant CYP2C9, luciferin-H conversion, luminescence; active compounds read high; factor 1 = untreated enzyme, 0 = blocked;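 active means activation factor of 2 or more for CYP2C9 at a 5 µM dose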;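 further: 0 = sulfaphenazole-blocked wells and 1 = vehicle-only wells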
# Target sequence (P11712 whole entry, looked up): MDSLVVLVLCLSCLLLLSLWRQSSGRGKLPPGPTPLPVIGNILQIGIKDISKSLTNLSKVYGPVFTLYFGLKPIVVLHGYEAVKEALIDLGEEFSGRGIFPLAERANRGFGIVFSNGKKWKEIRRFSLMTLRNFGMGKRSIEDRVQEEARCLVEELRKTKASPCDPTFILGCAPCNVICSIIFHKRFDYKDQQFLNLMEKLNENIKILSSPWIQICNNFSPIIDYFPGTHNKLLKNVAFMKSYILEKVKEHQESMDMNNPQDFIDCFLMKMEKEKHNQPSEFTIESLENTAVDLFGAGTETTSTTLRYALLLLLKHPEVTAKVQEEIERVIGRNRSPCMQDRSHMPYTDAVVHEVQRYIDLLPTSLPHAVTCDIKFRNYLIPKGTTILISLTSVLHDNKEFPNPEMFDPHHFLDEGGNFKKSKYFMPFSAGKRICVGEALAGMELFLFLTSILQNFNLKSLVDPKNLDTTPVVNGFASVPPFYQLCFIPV
# CYP2C9 inhib: human CYP2C9 inhibition; CYP2C9 Supersomes, luciferin-H conversion, luminescence; inhibition, % at 5 µM; actives 20% (n = 96,000);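 active means blocking of liver enzyme CYP2C9 beyond about 50% at 5 µM, limit read from the data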
# E coli WT exp: E. coli BW25113 growth inhibition, expanded screen; OD600 absorbance; growth inhibition, % at 100 µM; actives 0.15% (n = 98,000); AID 710;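 active means growth inhibition above about 50% at one test dose, limit read from the data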;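 further: growth measured after 20 h incubation at 37 °C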
# CYP2C19 act: cytochrome P450 2C19 (human) activation. P33261. recombinant CYP2C19, luciferin-H EGE luminescence; active compounds read high; 0 = fully inhibited enzyme, 1 = untreated enzyme. activation factor at 5 µM. 96,000 tested, under 10 active. AID 1025;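 active means activation factor of at least 2 at 5 µM in the primary screen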;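 further: 0 = wells with 2.5 mM tranylcypromine and 1 = vehicle-only wells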
# An asterisk follows results filed as active; / = no result shown.
SMILES,Ecoli tolC,CYP2C19 inh,CYP2C9 act,CYP2C9 inhib,E coli WT exp,CYP2C19 act
O=C(Cc1ccccc1)N/N=C/c1cccs1,/,26,1,-3,11,0.7
CCC(Oc1ccccc1)C(=O)Nc1nnc(C(F)(F)F)s1 (stereo unspecified),87*,16,0,97*,0,0.8
CCn1c2ccccc2c2cc(NC(=O)CSc3nnc(-c4ccccc4OC)n3N)ccc21,33,94*,0.4,58*,-13,0.1
O=C(CSc1nnc(CNC(=O)c2c(F)cccc2Cl)o1)Nc1ccccc1,-15,2,1,2,7,1
CCc1ccc2[nH]c(=O)c(C(c3nnnn3Cc3ccc(OC)cc3)N3CCOCC3)cc2c1 (stereo unspecified),10,15,0.5,48,-4,0.8
CC(=O)c1cccc(NC(=O)C2CCCN2S(=O)(=O)c2cccc3cccnc23)c1 (stereo unspecified),-6,56*,0.1,92*,-3,0.4
CC(/C=N\Nc1nnc2c(n1)[nH]c1c(C)cccc12)=C\c1ccco1,/,-6,1,-3,1,1.1
CO/N=C/C(=N\Nc1ccc(OC)cc1)C(=O)c1ccc(OC)cc1,/,32,0.3,68*,-5,0.7
CCc1ccc(C(=O)NCc2cccs2)s1,-3,80*,0.5,45,20,0.2
Cc1cc(C(=O)NCc2cccs2)c(C)o1,-5,50*,1,4,3,0.5
O=C(N/N=C\c1cc(Br)cs1)C1COc2ccccc2O1 (stereo unspecified),/,10,0.9,13,-13,0.9
CCN(CC)C1CCCCC1NS(=O)(=O)c1ccc(Cl)cc1 (stereo unspecified),-11,6,1,5,6,0.9
COc1cccc(-c2cc(C(F)(F)F)nc(N3CCN(c4ccccc4)CC3)n2)c1,-1,7,0.7,28,-10,0.9
CCOC(=O)N1CCN(c2nnnn2-c2ccccc2)CC1,0,91*,0.5,49,7,0.1
CCCCOCCCNC(=O)CN1C(=O)c2ccccc2C1=O,-6,-6,1.1,-9,3,1.1
O=C(CCSc1nnc(-c2ccncc2)o1)Nc1ccc(Cl)cc1,2,96*,0.2,84*,-11,0
COC(=O)C1Cc2c([nH]c3ccccc23)CN1 (stereo unspecified),-2,71*,1.1,-9,6,0.3
CS(=O)(=O)Nc1ccc2c(c1)C(=O)OC2,-8,-10,1.1,-12,5,1.1
CCN1CC2=C(OC(N)=C(C#N)C2c2cccs2)/C(=C/c2cccs2)C1 (stereo unspecified),2,20,0.7,30,-4,0.8
CCOc1cc(C(=O)NCc2nnc(SCC(=O)OC)n2C)cc(OCC)c1OCC,-6,4,0.6,38,6,1
Cc1[nH]c2ccc(F)cc2c(=O)c1SC(F)(F)C(F)F,-8,23,1,-3,-6,0.8
O=C(Nc1ccccc1C(=O)NCCCn1ccnc1)c1ccccc1,10,84*,0,96*,4,0.2
O=C(c1noc2c1CCCCC2)N1CCN(C(c2ccccc2)c2ccccc2)CC1,24,/,/,/,/,/
COCC(=O)N(C)C1(c2nnnn2CCOC(=O)Nc2cccc3ccccc23)CCCC1,-9,41,0.8,20,1,0.6
Cc1cc2n(n1)C(c1ccsc1)Nc1ccccc1-2 (stereo unspecified),47,61*,0.4,56*,1,0.4
Cn1c(=O)[nH]c(=O)c2c1nc(CN1CCN(c3cccc(Cl)c3)CC1)n2Cc1ccccc1Cl,21,2,0.3,73*,-2,1
COc1ccc(OCC(O)CN(C2CCCCC2)C2CCCCC2)cc1 (stereo unspecified),/,-4,0.9,13,1,1
O=C(c1ccccc1)c1cncc(Br)c1,-4,11,0.9,7,4,0.9
Cc1nonc1OCCNC(=O)C12CC3CC(CC(C3)C1)C2,-8,8,1,-3,5,0.9
C=CCc1cc(C)ccc1OCC(O)CN1CCN(c2ccccc2)CC1 (stereo unspecified),67*,20,0.9,12,14,0.8
